From ChEMBL document CHEMBL1129494, “Structure-based design of lipophilic quinazoline inhibitors of thymidylate synthase” (J Med Chem, 1996)
pIC50: −log10 of the molar value.

How the values were obtained:
CCRF-CEM [1] = experiment: Activity for growth inhibition in tissue culture of human leukemias (CCRF-CEM). value in parenthesis indicates % inhibition; assay type: functional, cell-based
CCRF-CEM [2] = experiment: (§1) Inhibition of CCRF-CEM (human leukemia) cell growth in vitro.; assay type: functional; set-up: concentration or dose not given beside the values
Method in brief: (§2)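 MTT colorimetric growth assay (modified Mosmann) in CCRF-CEM human leukemia cells seeded at 10 000 cells/well in RPMI-1640 with 5% fetal calf serum and 0.5% DMSO. Nine 2-fold serial dilutions of compound, 5 day incubation, then 4 h MTT and formazan dissolved in DMSO for spectrophotometric reading. IC50 taken from semilog plots of the mean of four growth assessments per dilution relative to control cultures.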

GC3/MTK- [3] = experiment: Activity for growth inhibition in tissue culture of thymidine kinase-deficient human adenocarcinoma cell line (GC3/M TK-)value in parenthesis indicates % inhibition; assay type: functional, cell-based
GC3/MTK- [4] = experiment: (§3) Inhibitory activity of compound against growth of thymidine kinase-deficient human adenocarcinoma cell line (GC3/M TK-) in tissue culture; assay type: functional
Method in brief: (§4)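 MTT colorimetric growth assay in the thymidine kinase-deficient human adenocarcinoma line. Seeded at 10 000 cells/well in RPMI-1640 with 10% fetal calf serum and 0.5% DMSO. Nine 2-fold serial dilutions of compound, 5 day incubation, then 4 h MTT. Formazan dissolved in DMSO and read spectrophotometrically. IC50 taken from semilog plots of the mean of four growth assessments per dilution, relative to control cultures.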

L1210 [5] = experiment: Inhibition of murine L1210 cell line tissue culture growth; assay type: functional, cell-based; conditions: Mus musculus
Method in brief: (§5)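 Murine L1210 leukemia cells seeded at 1000 cells/well in RPMI-1640 containing 5% fetal calf serum and 0.5% DMSO, exposed to nine 2-fold serial dilutions for 3 days. Growth was read by MTT (4 h), with formazan dissolved in DMSO and measured spectrophotometrically. IC50 comes from semilog concentration plots of the mean of four assessments per dilution versus control growth.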

L1210 [6] = experiment: Inhibition of L1210 (murine leukemia) cell growth in vitro.; assay type: functional, Mus musculus; set-up: concentration or dose not given beside the values; method in brief: as §5
[7] = target: Thymidylate synthase (Escherichia coli) (UniProt C3SWJ7)
[8] = target: Thymidylate synthase (Escherichia coli) (UniProt C3SWJ7); remark: listed apart in the source
[9] = target: Thymidylate synthase (Homo sapiens) (UniProt P04818)
[10] = target: Thymidylate synthase (Homo sapiens) (UniProt P04818); remark: listed apart in the source
GC3/MTK- [11] = experiment: Inhibition of GC3/M TK- (human adenocarcinoma) cell growth in vitro.; assay type: functional, cell-based
Method in brief: (§6)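 Thymidine kinase-deficient human adenocarcinoma GC3/M TK- cells seeded at 10 000 cells/well in RPMI-1640 with 10% fetal calf serum and 0.5% DMSO. Compound given as nine 2-fold serial dilutions over a 5 day incubation, then 4 h MTT and spectrophotometric formazan read after DMSO dissolution. IC50 from semilog plots of the mean of four growth assessments relative to control cultures.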

CCRF-CEM [12] = experiment: as §1; assay type: functional, cell-based; method in brief: as §2
CCRF-CEM [13] = experiment: Inhibitory activity of compound against growth of human leukemias (CCRF-CEM) cell line in tissue culture; assay type: functional
Method in brief: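 CCRF-CEM human leukemia cells seeded at 10 000 cells/well in RPMI-1640 with 5% fetal calf serum and 0.5% DMSO. Exposed to nine 2-fold serial dilutions for 5 days, followed by 4 h with MTT. Formazan dissolved in DMSO and measured spectrophotometrically. IC50 read from semilog plots of the mean of four growth assessments per dilution versus control growth.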

GC3/MTK- [14] = experiment: as §3; assay type: functional; set-up: concentration or dose not given beside the values; method in brief: as §4
CCRF-CEM [15] = experiment: Activity for growth inhibition in tissue culture of human leukemias (CCRF-CEM). value in parenthesis indicates % inhibition.; assay type: functional, cell-based
CCRF-CEM [16] = experiment: Inhibitory activity of compound against growth of human leukemias (CCRF-CEM) cell lne in tissue culture; assay type: functional; method in brief: as §2
CCRF-CEM [17] = experiment: Activity for growth inhibition in tissue culture of human leukemias (CCRF-CEM); assay type: functional, cell-based; method in brief: as §2
CCRF-CEM [18] = experiment: Activity for growth inhibition in tissue culture of human leukemias (CCRF-CEM); Insoluble.; assay type: functional, cell-based; method in brief: as §2
GC3/MTK- [19] = experiment: Inhibition of GC3/M TK- (human adenocarcinoma) cell growth in vitro; Insoluble.; assay type: functional, cell-based; method in brief: as §6
L1210 [20] = experiment: Activity for growth inhibition in tissue culture of murine (L1210); Insoluble; assay type: functional, cell-based, Mus musculus; method in brief: as §5

Sequence of Thymidylate synthase (Homo sapiens) (P04818 2-313 limits assumed): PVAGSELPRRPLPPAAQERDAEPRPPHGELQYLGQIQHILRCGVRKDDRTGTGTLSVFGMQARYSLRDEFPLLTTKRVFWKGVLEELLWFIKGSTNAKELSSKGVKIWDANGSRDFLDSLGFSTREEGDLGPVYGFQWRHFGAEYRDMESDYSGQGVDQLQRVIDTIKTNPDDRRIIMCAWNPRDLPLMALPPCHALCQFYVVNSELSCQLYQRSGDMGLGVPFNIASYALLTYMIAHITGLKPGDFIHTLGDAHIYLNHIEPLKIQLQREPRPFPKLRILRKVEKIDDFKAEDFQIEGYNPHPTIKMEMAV
Sequence of Thymidylate synthase (Escherichia coli) (C3SWJ7 1-264): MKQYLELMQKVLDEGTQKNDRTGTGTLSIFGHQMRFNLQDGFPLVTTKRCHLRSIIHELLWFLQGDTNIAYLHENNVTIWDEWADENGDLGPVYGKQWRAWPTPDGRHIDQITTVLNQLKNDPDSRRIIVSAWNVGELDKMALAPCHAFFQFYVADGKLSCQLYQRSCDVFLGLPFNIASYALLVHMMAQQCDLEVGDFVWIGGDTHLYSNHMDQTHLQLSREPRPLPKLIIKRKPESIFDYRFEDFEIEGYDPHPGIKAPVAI

SMILES	pIC50 (CCRF-CEM [1])	pIC50 (L1210 [5])	Kii [7]	Kis [8]	Kis [9]	Kii [10]	pIC50 (CCRF-CEM [12])	pIC50 (CCRF-CEM [15])	pIC50 (CCRF-CEM [17])	IC50 (CCRF-CEM [18])	IC50 (L1210 [20])	Inhibition (CCRF-CEM [2])	pIC50 (GC3/MTK- [3])	Inhibition (GC3/MTK- [4])	Inhibition (L1210 [6])	pIC50 (GC3/MTK- [11])	Inhibition (CCRF-CEM [13])	Inhibition (GC3/MTK- [14])	Inhibition (CCRF-CEM [16])	IC50 (GC3/MTK- [19])
CCN(Cc1ccc2nc(C)nc(O)c2c1)c1ccc(S(=O)(=O)c2ccccc2)cc1	–	6.18	0.24 µM	0.077 µM	0.034 µM	0.13 µM	5.57	–	–	–	–	–	–	–	–	5.59	–	–	–	–
C#CCN(Cc1ccc2nc(C)nc(O)c2c1)c1ccc(S(=O)(=O)c2ccccc2)cc1	–	6.07	–	–	–	–	5.84	–	–	–	–	–	–	–	–	5.75	–	–	–	–
C#CCN(Cc1ccc2nc(C)nc(O)c2c1)c1ccc(C#N)c(Cl)c1	–	5.35	0.1 µM	0.035 µM	0.037 µM	0.079 µM	< 5.17	–	–	–	–	–	–	25%	–	5.17	10%	–	–	–
C#CCN(Cc1ccc2[nH]c(N)nc(=O)c2c1)c1ccc(C(=O)NC(CCC(=O)O)C(=O)O)cc1 (stereo not given)	–	5.80	–	–	–	–	–	–	–	–	–	–	–	–	–	5.67	–	–	–	–
C#CCN(Cc1ccc2nc(C)nc(O)c2c1)c1ccc(C(=O)c2ccccc2)cc1	–	5.11	0.47 µM	0.094 µM	0.11 µM	0.16 µM	< 5.11	–	–	–	–	40%	–	–	–	5.21	–	–	–	–
CCN(Cc1ccc2nc(C)nc(O)c2c1)c1ccc(C(=O)C(F)(F)F)cc1	–	5.47	1 µM	0.18 µM	0.13 µM	0.49 µM	< 5.40	–	–	–	–	10%	–	–	–	< 5.40	–	10%	–	–
C#CCN(Cc1ccc2nc(C)nc(S)c2c1)c1cccc(C(F)(F)F)c1	–	< 5.25	0.36 µM	0.18 µM	1.3 µM	2.3 µM	< 5.25	–	–	–	–	30%	< 5.25	–	–	–	–	–	–	–
C#CCN(Cc1ccc2nc(C)nc(O)c2c1)c1ccc(S(=O)(=O)NCC(=O)O)c(C(F)(F)F)c1	< 4.11	< 4.12	0.015 µM	0.0059 µM	0.0096 µM	0.019 µM	–	–	–	–	–	–	–	–	–	< 4.11	–	28%	–	–
C#CCN(Cc1ccc2nc(C)nc(O)c2c1)c1ccc([S+]([O-])c2ccccc2)cc1 (stereo not given)	–	5.77	0.55 µM	0.16 µM	0.061 µM	0.11 µM	5.35	–	–	–	–	–	–	–	–	5.41	–	–	–	–
C#CCN(Cc1ccc2nc(C)nc(O)c2c1)c1ccc([N+](=O)[O-])c(C(F)(F)F)c1	–	5.30	0.073 µM	0.038 µM	0.074 µM	0.15 µM	4.98	–	–	–	–	–	–	–	–	–	–	–	–	–
C#CCN(Cc1ccc2nc(C)nc(O)c2c1)c1ccc(C#N)c(C(F)(F)F)c1	–	< 5.55	0.047 µM	0.015 µM	0.081 µM	0.14 µM	–	–	–	–	–	–	–	–	>15%	–	–	–	–	–
C#CCN(Cc1ccc2nc(C)nc(O)c2c1)c1ccc(S(N)(=O)=O)c(C(F)(F)F)c1	–	–	0.061 µM	0.024 µM	0.036 µM	0.07 µM	–	–	–	Insoluble	Insoluble	–	–	–	–	–	–	–	–	Insoluble
Cc1nc(O)c2cc(CN(C)c3ccc(Cc4ccccc4)cc3)ccc2n1	–	5.55	> 1 µM	> 1 µM	> 1 µM	> 1 µM	5.47	–	–	–	–	–	< 5.30	–	–	–	–	–	–	–
C#CCN(Cc1ccc2nc(C)nc(O)c2c1)c1ccc(C(=O)NC(CCC(=O)O)C(=O)O)cc1 (stereo not given)	–	7.35	–	0.0048 µM	0.0085 µM	0.0071 µM	–	–	7.54	–	–	–	–	–	–	7.32	–	–	–	–
Cc1nc(O)c2cc(CNc3ccc(S(=O)(=O)c4ccccc4)cc3)ccc2n1	–	< 4.83	17 µM	2 µM	1 µM	2.2 µM	< 4.83	–	–	–	–	33%	–	–	40%	< 4.83	–	10%	–	–

More lines, main results first:

pIC50 (CCRF-CEM [1])	pIC50 (L1210 [5])	Kii [7]	Kis [8]	Kis [9]	Kii [10]	pIC50 (CCRF-CEM [12])	pIC50 (CCRF-CEM [15])	pIC50 (CCRF-CEM [17])	IC50 (CCRF-CEM [18])	IC50 (L1210 [20])	SMILES	Inhibition (CCRF-CEM [2])	pIC50 (GC3/MTK- [3])	Inhibition (GC3/MTK- [4])	Inhibition (L1210 [6])	pIC50 (GC3/MTK- [11])	Inhibition (CCRF-CEM [13])	Inhibition (GC3/MTK- [14])	Inhibition (CCRF-CEM [16])	IC50 (GC3/MTK- [19])
< 5.30	< 5.30	24 µM	5 µM	2.7 µM	3.8 µM	–	–	–	–	–	C#CCN(Cc1ccc2nc(C)nc(O)c2c1)c1cccc(CC)c1	26%	< 5.30	20%	25%	–	–	–	–	–
–	4.70	0.41 µM	0.1 µM	0.064 µM	0.084 µM	< 4.59	–	–	–	–	C#CCN(Cc1ccc2nc(C)nc(O)c2c1)c1ccc(S(N)(=O)=O)cc1	–	–	–	–	< 4.59	–	–	–	–
< 5.28	< 5.28	1.4 µM	0.33 µM	0.16 µM	0.44 µM	–	–	–	–	–	C#CCN(Cc1ccc2nc(C)nc(O)c2c1)c1cccc(I)c1	10%	–	–	–	< 5.28	–	35%	–	–
–	4.32	5.1 µM	1.7 µM	0.62 µM	1.2 µM	–	< 4.27	–	–	–	C#CCN(Cc1ccc2nc(C)nc(O)c2c1)c1cccc(CO)c1	30%	–	–	–	< 4.27	–	22%	–	–
–	5.74	3.3 µM	0.92 µM	0.65 µM	0.84 µM	< 5.24	–	–	–	–	C#CCN(Cc1ccc2nc(C)nc(O)c2c1)c1cccc(Br)c1	20%	–	–	–	5.28	–	–	–	–
–	< 5.30	16 µM	3.4 µM	1.4 µM	3.4 µM	< 5.30	–	–	–	–	C#CCN(Cc1ccc2nc(C)nc(O)c2c1)c1cccc(C)c1	–	< 5.30	34%	30%	–	–	–	20%	–
–	< 5.19	–	–	–	–	< 4.97	–	–	–	–	C#CCN(Cc1ccc2nc(C)nc(O)c2c1)c1ccccc1	–	–	24%	35%	< 4.97	–	–	29%	–
–	< 5.30	0.33 µM	0.15 µM	0.076 µM	0.17 µM	–	–	< 5.30	–	–	C#CCN(Cc1ccc2nc(C)nc(O)c2c1)c1ccc(C#N)cc1	10%	–	–	35%	< 5.30	–	–	–	–
< 5.56	< 5.56	0.064 µM	0.042 µM	0.021 µM	0.028 µM	–	–	–	–	–	C#CCN(Cc1ccc2nc(C)nc(O)c2c1)c1ccc(S(=O)(=O)C(F)(F)F)cc1	–	< 5.56	–	45%	–	–	–	–	–
< 5.62	< 5.62	2.7 µM	0.86 µM	0.41 µM	0.68 µM	–	–	–	–	–	C#CCN(Cc1ccc2nc(C)nc(O)c2c1)c1cccc(C#C)c1	15%	–	–	5%	–	–	–	–	–
–	5.33	0.17 µM	0.068 µM	0.056 µM	0.098 µM	< 5.32	–	–	–	–	C#CCN(Cc1ccc2nc(C)nc(O)c2c1)c1ccc([N+](=O)[O-])cc1	8%	–	–	–	< 5.32	–	–	–	–
< 4.31	< 4.31	8.3 µM	2.4 µM	1.7 µM	3.6 µM	–	–	–	–	–	C#CCN(Cc1ccc2nc(C)nc(O)c2c1)c1cccc(C(C)O)c1 (stereo not given)	33%	–	–	35%	4.31	–	–	–	–
–	5.51	0.15 µM	0.039 µM	0.045 µM	0.091 µM	5.35	–	–	–	–	C#CCN(Cc1ccc2nc(C)nc(O)c2c1)c1ccc(S(=O)(=O)N2CCOCC2)cc1	–	–	–	–	5.28	–	–	–	–
–	< 4.30	0.28 µM	0.1 µM	0.063 µM	0.071 µM	4.32	–	–	–	–	C#CCN(Cc1ccc2nc(C)nc(O)c2c1)c1ccc(S(=O)(=O)N2CCNCC2)cc1	–	< 4.30	–	47%	–	–	47%	–	–
